What all share (format): functional
For assay [1], the species on record is Mus musculus. Briefly: Ability to enhance antibody response to tetanus toxoid vaccine, IgG2b. The procedure, abridged: (§1)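 Mice were immunized with tetanus toxoid in an oil-water emulsion with test article, then boosted 21 days after the primary dose. Serum was taken 14 days after the second injection and assayed by ELISA. Values are test titers divided by the titer of controls given oil-water vehicle with tetanus toxoid only.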

The species named for assay [2] is Mus musculus. Briefly: Percent of cytotoxicity was determined for augment vaccine-induced CTL's against EG.7-ova target cells in two separate murine models. The procedure, abridged: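 C57BL/6 (H-2b) mice, 6 per group, were immunized on days 0 and 14 with a 2.5% oil-water emulsion containing 25 µg ovalbumin plus test article. On day 21, spleens were tested for ovalbumin-specific CTL against 51Cr-labeled E.G7-ova target cells, an ovalbumin-transfected line. Read-out was percent specific lysis.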

For assay [3], the species on record is Mus musculus. Briefly: Ability to enhance antibody response to tetanus toxoid vaccine, IgG2a. The procedure, abridged:
as §1

Another assay is filed under the species Oryctolagus cuniculus. Description: Minimum pyrogenic dose was determined for Febrile response in a standard 3-rabbit USP pyrogen test by injecting compound in the marginal ear vein. The method, boiled down: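 Test article dissolved in EtOH, then diluted with D5W to the desired concentrations just before injection. The minimal pyrogenic dose is the dose at which the summed temperature rise over the three rabbits reaches at least 1.2 °C.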

The species named for assay [4] is Mus musculus. Description: Ability to enhance antibody response to tetanus toxoid vaccine, IgG1. The method, boiled down:
as §1

The species named for assay [5] is Mus musculus. Briefly: Half-maximal response in vitro using peritoneal exudate cells from Propionibacterium acnes-primed mice. Conditions: read-out: ED50 (the source's name).
The species named for assay [6] is Mus musculus. Description: Ability to enhance antibody response to tetanus toxoid vaccine, total Immunoglobulin (Ig). The method, boiled down:
as §1

The species named for assay [7] is Homo sapiens. Description: Relative ex vivo induction of IL1-beta in human whole blood stimulated with 10 ug/mL. The procedure, abridged: (§2)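 Human whole blood was stimulated with sample, and cell-associated TNF-α and IL-1β were measured by sandwich ELISA. Relative induction below 0.05 was scored as not detected.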
For assay [8], the species on record is Homo sapiens. Description: Relative ex vivo induction of TNF-alpha in human whole blood stimulated with 10 ug/mL. The method, boiled down: as §2

Values after ≈ are worked out from the molar mass of the structure shown.

As to `CCCCCCCCCCCCCC(=O)O[C@H](CCCCCCCCCCC)CC(=O)N[C@@H](CO)CO[C@@H]1OC(CO)[C@H](OP(=O)(O)O)C(OC(=O)C[C@@H](CCCCCCCCCCC)OC(=O)CCCCCCCCCCCCC)[C@@H]1NC(=O)C[C@@H](CCCCCCCCCCC)OC(=O)CCCCCCCCCCCCC` (stereo partly drawn), the Response in the assay listed under Mus musculus [1] is 2.4; in the assay listed under Mus musculus [3], 3.8; in the assay listed under Mus musculus [4], 3.4; in the assay filed under Mus musculus [6] it was 4. Besides, the Cytotoxicity in the assay listed under Mus musculus [2] amounted to 34%. For the same compound, the Dose in the assay listed under Oryctolagus cuniculus was greater than 0.01 mg/kg. In the assay listed under Mus musculus [5], the EC50 turned out to be 0.15 µg/mL (≈ 0.0913 µM).
With `CCCCCCCCCCC[C@H](CC(=O)N[C@H](CO[C@@H]1OC(CO)[C@H](OP(=O)(O)O)C(OC(=O)C[C@@H](CCCCCCCCCCC)OC(=O)CCCCCCCCC)[C@@H]1NC(=O)C[C@@H](CCCCCCCCCCC)OC(=O)CCCCCCCCC)C(=O)O)OC(=O)CCCCCCCCC` (stereo partly drawn), the Cytokine induction in the assay listed under Homo sapiens [7] is given as 0.6; in the assay listed under Homo sapiens [8] it was 1.5. Further, the Dose in the assay filed under Oryctolagus cuniculus is less than 0.0025 mg/kg. Also, the EC50 in the assay filed under Mus musculus [5] came to 0.0003 µg/mL (≈ 0.000202 µM).
For the compound `CCCCCCCCCCCCCC(=O)O[C@H](CCCCCCCCCCC)CC(=O)N[C@H](CO)CO[C@@H]1OC(CO)[C@H](OP(=O)(O)O)C(OC(=O)C[C@@H](CCCCCCCCCCC)OC(=O)CCCCCCCCCCCCC)[C@@H]1NC(=O)C[C@@H](CCCCCCCCCCC)OC(=O)CCCCCCCCCCCCC` (stereo partly drawn), the Response is given as 1.6 in the assay filed under Mus musculus [1], 4.3 in the assay listed under Mus musculus [3], 2.2 in the assay listed under Mus musculus [4] and 3.8 in the assay listed under Mus musculus [6]. For the same compound, the Cytokine induction was determined as 4.9 in the assay filed under Homo sapiens [7] and 3.5 in the assay listed under Homo sapiens [8]. The Cytotoxicity in the assay listed under Mus musculus [2] is on record as 21%. Also, the Dose in the assay listed under Oryctolagus cuniculus worked out at 0.01 mg/kg. Besides, the EC50 in the assay filed under Mus musculus [5] was found to be 0.009 µg/mL (≈ 0.00548 µM).
As to `CCCCCCCCCCCCCCCC(=O)O[C@H](CCCCCCCCCCC)CC(=O)N[C@H]1[C@@H](O)[C@H](O)[C@H](CO[C@@H]2O[C@@H](CO)[C@@H](OP(=O)(O)O)[C@H](OC(=O)C[C@@H](CCCCCCCCCCC)OC(=O)CCCCCCCCCCCCC)[C@@H]2NC(=O)C[C@@H](CCCCCCCCCCC)OC(=O)CCCCCCCCCCC)O[C@H]1O`, the results for the Cytokine induction in the assay filed under Homo sapiens [7] and in the assay listed under Homo sapiens [8] were 0.7 and 1.2, respectively. The compound further returned a Cytotoxicity in the assay listed under Mus musculus [2] of 31%. This compound also displayed a Dose in the assay filed under Oryctolagus cuniculus of 0.01 mg/kg. Further, in the assay filed under Mus musculus [5], the EC50 came out at 0.014 µg/mL (≈ 0.00809 µM).
Consider `CCCCCCCCCCC[C@H](CC(=O)NCCO[C@@H]1OC(CO)[C@H](OP(=O)(O)O)C(OC(=O)C[C@@H](CCCCCCCCCCC)OC(=O)CCCCCCCCC)[C@@H]1NC(=O)C[C@@H](CCCCCCCCCCC)OC(=O)CCCCCCCCC)OC(=O)CCCCCCCCC` (stereo partly drawn), for which the figures for the Cytokine induction in the assay filed under Homo sapiens [7] and in the assay listed under Homo sapiens [8] were 1.9 and 1.3, respectively. Besides, the Cytotoxicity in the assay listed under Mus musculus [2] came to 36%. The Dose in the assay filed under Oryctolagus cuniculus stood at 0.01 mg/kg. Besides, the EC50 in the assay listed under Mus musculus [5] worked out at 0.0005 µg/mL (≈ 0.000346 µM).
For `CCCCCCCCCCC[C@H](CC(=O)NC(CO[C@@H]1OC(CO)[C@H](OP(=O)(O)O)C(OC(=O)C[C@@H](CCCCCCCCCCC)OC(=O)CCCCC)[C@@H]1NC(=O)C[C@@H](CCCCCCCCCCC)OC(=O)CCCCC)C(=O)O)OC(=O)CCCCC` (stereo partly drawn), the Response is recorded as 0.9 in the assay filed under Mus musculus [1], 0.3 in the assay listed under Mus musculus [3], 1.3 in the assay listed under Mus musculus [4] and 1.1 in the assay filed under Mus musculus [6]. Besides, in the assay filed under Oryctolagus cuniculus, the Dose is less than 0.0025 mg/kg. Besides, the EC50 in the assay filed under Mus musculus [5] is greater than 10 µg/mL.
`CCCCCCCCCCC[C@H](CC(=O)NC(CO[C@@H]1OC(CO)[C@H](OP(=O)(O)O)C(OC(=O)C[C@@H](CCCCCCCCCCC)OC(=O)CCCCC)[C@@H]1NC(=O)C[C@@H](CCCCCCCCCCC)OC(=O)CCCCC)C(N)=O)OC(=O)CCCCC` (stereo partly drawn) showed a Dose in the assay filed under Oryctolagus cuniculus greater than 0.01 mg/kg. Also, in the assay filed under Mus musculus [5], the EC50 was greater than 10 µg/mL.
In the case of `CCCCCCCCCCCCCC(=O)O[C@H](CCCCCCCCCCC)CC(=O)NC(CO[C@@H]1OC(CO)[C@H](OP(=O)(O)O)C(OC(=O)C[C@@H](CCCCCCCCCCC)OC(=O)CCCCCCCCCCCCC)[C@@H]1NC(=O)C[C@@H](CCCCCCCCCCC)OC(=O)CCCCCCCCCCCCC)C(=O)OC` (stereo partly drawn), the Cytokine induction in the assay filed under Homo sapiens [7] and in the assay filed under Homo sapiens [8] was 1.1 in each case. In the assay filed under Oryctolagus cuniculus, this compound showed a Dose of 0.01 mg/kg. In addition, the EC50 in the assay listed under Mus musculus [5] came to 0.067 µg/mL (≈ 0.0401 µM).
With `CCCCCCCCCCC[C@H](CC(=O)NCCO[C@@H]1OC(CO)[C@H](OP(=O)(O)O)C(OC(=O)C[C@@H](CCCCCCCCCCC)OC(=O)CCCCC)[C@@H]1NC(=O)C[C@@H](CCCCCCCCCCC)OC(=O)CCCCC)OC(=O)CCCCC` (stereo partly drawn), the Dose in the assay filed under Oryctolagus cuniculus stood at 0.01 mg/kg. For the same compound, the EC50 in the assay filed under Mus musculus [5] is greater than 10 µg/mL.
Turning to `CCCCCCCCCCCC(=O)O[C@H](CCCCCCCCCCC)CC(=O)NC(CO[C@@H]1OC(CO)[C@H](OP(=O)(O)O)C(OC(=O)C[C@@H](CCCCCCCCCCC)OC(=O)CCCCCCCCCCC)[C@@H]1NC(=O)C[C@@H](CCCCCCCCCCC)OC(=O)CCCCCCCCCCC)C(=O)O` (stereo partly drawn), the Cytokine induction came out at 2 in the assay listed under Homo sapiens [7] and 3.6 in the assay filed under Homo sapiens [8]. In addition, in the assay filed under Oryctolagus cuniculus, the Dose was less than 0.0025 mg/kg. Further, the EC50 in the assay filed under Mus musculus [5] was determined as 0.0009 µg/mL (≈ 0.000572 µM).
As for `CCCCCCCCCCCCCC(=O)O[C@H](CCCCCCCCCCC)CC(=O)NC(CO[C@@H]1OC(CO)[C@H](OP(=O)(O)O)C(OC(=O)C[C@@H](CCCCCCCCCCC)OC(=O)CCCCCCCCCCCCC)[C@@H]1NC(=O)C[C@@H](CCCCCCCCCCC)OC(=O)CCCCCCCCCCCCC)C(N)=O` (stereo partly drawn), the results for the Cytokine induction in the assay filed under Homo sapiens [7] and in the assay listed under Homo sapiens [8] were 0.9 and 1.1, respectively. The compound further had a Dose in the assay filed under Oryctolagus cuniculus of 0.01 mg/kg. Also, the EC50 in the assay listed under Mus musculus [5] stood at 0.02 µg/mL (≈ 0.0121 µM).
In the case of `CCCCCCCCCCCCCC(=O)O[C@H](CCCCCCCCCCC)CC(=O)NCCO[C@@H]1OC(CO)[C@H](OP(=O)(O)O)C(OC(=O)C[C@@H](CCCCCCCCCCC)OC(=O)CCCCCCCCCCCCC)[C@@H]1NC(=O)C[C@@H](CCCCCCCCCCC)OC(=O)CCCCCCCCCCCCC` (stereo partly drawn), the Cytokine induction in the assay listed under Homo sapiens [7] and in the assay listed under Homo sapiens [8] was 0.3 in each case. For the same compound, in the assay listed under Mus musculus [2], the Cytotoxicity was 59%. Further, the Dose in the assay listed under Oryctolagus cuniculus is 0.01 mg/kg. Also, the EC50 in the assay listed under Mus musculus [5] was 0.1 µg/mL (≈ 0.062 µM).
In the case of `CCCCCCCCCCCCCC(=O)O[C@H](CCCCCCCCCCC)CC(=O)NCCCCCCCCO[C@@H]1OC(CO)[C@H](OP(=O)(O)O)C(OC(=O)C[C@@H](CCCCCCCCCCC)OC(=O)CCCCCCCCCCCCC)[C@@H]1NC(=O)C[C@@H](CCCCCCCCCCC)OC(=O)CCCCCCCCCCCCC` (stereo partly drawn), the Dose in the assay filed under Oryctolagus cuniculus is greater than 0.01 mg/kg. Moreover, the EC50 in the assay filed under Mus musculus [5] was greater than 10 µg/mL.
On the same counts, the results for `CCCCCCCCCCC[C@H](CC(=O)NC(CO[C@@H]1OC(CO)[C@H](OP(=O)(O)O)C(OC(=O)C[C@@H](CCCCCCCCCCC)OC(=O)CCCCCCC)[C@@H]1NC(=O)C[C@@H](CCCCCCCCCCC)OC(=O)CCCCCCC)C(=O)O)OC(=O)CCCCCCC` (stereo partly drawn) are less than 0.0025 mg/kg and 0.033 µg/mL (≈ 0.0235 µM).
On the same counts, the results for `CCCCCCCCCCCCCC(=O)O[C@H](CCCCCCCCCCC)CC(=O)NCCCCCCO[C@@H]1OC(CO)[C@H](OP(=O)(O)O)C(OC(=O)C[C@@H](CCCCCCCCCCC)OC(=O)CCCCCCCCCCCCC)[C@@H]1NC(=O)C[C@@H](CCCCCCCCCCC)OC(=O)CCCCCCCCCCCCC` (stereo partly drawn) are greater than 0.01 mg/kg and 0.16 µg/mL (≈ 0.0959 µM).
Consider `CCCCCCCCCCCCCC(=O)O[C@H](CCCCCCCCCCC)CC(=O)NCCCCO[C@@H]1OC(CO)[C@H](OP(=O)(O)O)C(OC(=O)C[C@@H](CCCCCCCCCCC)OC(=O)CCCCCCCCCCCCC)[C@@H]1NC(=O)C[C@@H](CCCCCCCCCCC)OC(=O)CCCCCCCCCCCCC` (stereo partly drawn), for which the Cytokine induction turned out to be 0.3 in the assay listed under Homo sapiens [7] and 1 in the assay filed under Homo sapiens [8]. For the same compound, in the assay listed under Mus musculus [2], the Cytotoxicity is 58%. In the assay listed under Oryctolagus cuniculus, this compound had a Dose of 0.01 mg/kg. Moreover, the EC50 in the assay filed under Mus musculus [5] worked out at 0.051 µg/mL (≈ 0.0311 µM).

Source of the values: ChEMBL document CHEMBL1131828, “Synthesis and biological evaluation of a new class of vaccine adjuvants: aminoalkyl glucosaminide 4-phosphates (AGPs)” (1999).
